Bioassay records (PubChem BioAssay)
ABCB1 block: ABCB1 efflux pump inhibitors, primary screen, cell-based, multiplex, flow cytometry, ABCG2 counter-screen; ATP-dependent translocase ABCB1 (Homo sapiens), P08183; CCRF-Adr cells, JC-1 efflux; inhibition, % at 6.6 µM; hit rate 0.067% among 190,000; in the data active = inhibition above about 40%;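 note: higher value means more JC-1 retained so stronger ABCB1 efflux block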
ROMK primary: ROMK potassium channel modulators, primary screen, cell-based, thallium flux, MLSMR library | ATP-sensitive inward rectifier potassium channel 1 (Homo sapiens), P48048 | Tet-inducible ROMK, thallium flux fluorescence; actives lie on both sides | B-score at 10 µM | hit rate 2% among 130,000;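 active = signal ratio slope over the read window, or its plate-corrected B-score, at least 3 SD from the plate mean, either direction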;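 note: B-score of the F/F0 ratio slope over 7 to 12 s after thallium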
Target sequence (P48048 whole entry, looked up): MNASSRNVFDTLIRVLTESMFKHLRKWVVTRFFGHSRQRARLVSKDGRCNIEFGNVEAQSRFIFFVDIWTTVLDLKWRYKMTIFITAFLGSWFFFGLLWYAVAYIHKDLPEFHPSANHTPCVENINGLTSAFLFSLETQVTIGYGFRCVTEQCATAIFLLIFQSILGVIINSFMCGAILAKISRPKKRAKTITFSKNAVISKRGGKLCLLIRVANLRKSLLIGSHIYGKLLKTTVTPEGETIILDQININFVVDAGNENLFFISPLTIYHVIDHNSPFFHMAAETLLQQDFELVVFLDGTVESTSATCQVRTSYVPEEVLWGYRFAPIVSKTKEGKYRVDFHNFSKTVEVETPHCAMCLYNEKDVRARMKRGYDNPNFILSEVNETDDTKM
ABCG2 block: ABCG2 efflux pump inhibitors, primary screen, multiplex with ABCB1, IgMXP3 cells, flow cytometry; AID 1325, 2008; inhibition, % at 6.6 µM; Broad substrate specificity ATP-binding cassette transporter ABCG2 (Homo sapiens), Q9UNQ0; JC-1 efflux; hit rate 0.1% among 190,000;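 active = inhibition above 80%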
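Test system: IgMXP3 (ABCG2) plus far-red-tagged CCRF-Adr (ABCB1) cells / Amount: 3 million cells/mL in well / Reagent: JC-1 transporter substrate / Timing: 10 min compound exposure, 25 °C / Signal: flow cytometry, 530 nm JC-1 signal / Read-out: percent efflux inhibition, scaled nicardipine 100% to DMSO 0% / Benchmarks: nicardipine as high control, DMSO as low control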
PMI act satM6P: human PMI activators, high substrate, primary screen, biochemical, fluorescence intensity, near-saturating mannose 6-phosphate | Mannose-6-phosphate isomerase (Homo sapiens), P34949 | hit rate 0.34% among 190,000 | AID 1216, 2008 | coupled PMI enzyme assay, resazurin fluorescence, 20 min; hits give high values; 1 = untreated enzyme, 0 = substrate-free blank | activation factor at 20 µM;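 active = activation factor of 2 or more at 20 µM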
Target sequence (P34949 whole entry, looked up): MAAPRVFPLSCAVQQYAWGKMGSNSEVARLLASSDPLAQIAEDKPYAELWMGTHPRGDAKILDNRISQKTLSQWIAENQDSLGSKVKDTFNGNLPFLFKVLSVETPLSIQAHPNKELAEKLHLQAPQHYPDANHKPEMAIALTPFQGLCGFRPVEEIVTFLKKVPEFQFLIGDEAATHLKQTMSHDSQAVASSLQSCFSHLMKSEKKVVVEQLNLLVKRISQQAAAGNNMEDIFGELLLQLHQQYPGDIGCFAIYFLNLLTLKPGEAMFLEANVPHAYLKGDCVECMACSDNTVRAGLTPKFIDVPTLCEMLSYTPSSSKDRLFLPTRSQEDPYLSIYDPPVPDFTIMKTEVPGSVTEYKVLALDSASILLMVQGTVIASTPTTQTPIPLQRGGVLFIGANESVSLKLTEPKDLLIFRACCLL
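Test system – human PMI in coupled enzyme assay · Timing – 20 min incubation at room temperature · Detection – Diaphorase-driven resazurin-to-resorufin fluorescence, excitation 544, emission 590 nm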
PMI act: activators of human PMI, primary screen, biochemical, fluorescence intensity, near-Km mannose 6-phosphate | Mannose-6-phosphate isomerase (Homo sapiens), P34949 | hit rate 0.005% among 190,000 | purified human PMI, coupled resazurin fluorescence, 20 min; hits give high values; 1 = vehicle control, 0 substrate-free wells | AID 1214, 2008 | activation factor at 20 µM;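 active = activation factor of 2 or more at 20 µM, relative to plate controls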
Cl transport mod: KCC2 cotransporter modulators, thallium flux, primary screen, cell-based, HEK293 KCC2, FluoZin-2 fluorescence, MLSMR; KCC2 cells, thallium flux FluoZin-2 fluorescence; hit rate 2.2% among 190,000; B-score of Tl+ flux slope (higher = more flux/activation; lower = inhibition) at 10 µM; Solute carrier family 12 member 5 (Homo sapiens), Q9H2X9;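 active = thallium flux slope and its plate-corrected score both differing from the plate sample mean at a set confidence after two filtering rounds, in either direction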;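 note: slope of fluorescence scaled to starting intensity during 10 to 20 s after thallium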
KCC2 sec1: KCC2 modulators in sodium-free buffer, confirmation, cell-based, HEK293 KCC2, thallium flux, secondary assay; shares compounds with Cl transport mod; FluoZin2 fluorescence; hits give high values; hit rate 15% among 3,700; normalised thallium flux (F/F0 slope) at 10 µM; AID 1713, 2009;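 active = thallium flux slope above the same plate's solvent-only control mean plus 3 SD; inconclusive = the two replicate wells disagree; inactive = no significant difference from solvent-only control wells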
KCC2 bumet counter: thallium flux persisting under bumetanide in KCC2 cells, confirmation, counter-screen for KCC2 modulator project, cell-based, HEK293 KCC2, FluoZin2, secondary assay 3. shares compounds with Cl transport mod. HEK293-KCC2 + bumetanide/ouabain; hits give high values. normalized thallium flux at 10 µM. hit rate 49% among 3,700;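 active = thallium entry rate above the same plate's blocked-transporter control wells by more than 3 SD; inconclusive = the two repeat wells disagree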;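 note: raw slope of fluorescence over initial fluorescence between 10 and 20 s after thallium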
KCC2 sec2: KCC2 modulators without ouabain present, confirmation, cell-based, HEK293 KCC2, thallium flux, FluoZin2, secondary assay 2 | thallium flux FluoZin2 fluorescence; actives lie on both sides; F/F0 rise rate, 10–20 s post-thallium | normalized thallium flux at 10 µM | shares compounds with Cl transport mod | hit rate 23% among 3,700;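 active = thallium flux slope more than 3 SD above or below the plate's solvent-only control mean, mostly below; inconclusive = the two repeat wells disagreed; inactive = no significant shift from solvent-only controls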
HEK293 Tl flux: thallium flux modulation in parental HEK cells, confirmation, counter-screen for KCC2 modulator project, cell-based, counterscreen 1 | shares compounds with Cl transport mod | HEK293 parental cells, thallium flux FluoZin2, ouabain; baseline-ratio fluorescence slope, 10–20 s after thallium | thallium flux rate (normalised fluorescence) at 10 µM | hit rate 46% among 3,700 | AID 1716, 2009;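 active = thallium flux rate significantly above the same plate's solvent-only control wells, beyond their mean plus 3 SD; inconclusive = the two replicate wells gave conflicting results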
KCC2 retest ouab: KCC2 inhibitors and activators, ouabain retest, confirmation, HEK-KCC2 cells. shares compounds with Cl transport mod. AID 1717, 2009. raw Tl+ flux slope (below DMSO = inhibition, above = activation) at 10 µM. hit rate 48% among 3,700. HEK293-KCC2, thallium flux FluoZin2 fluorescence; bidirectional: low = inhibitor, high = activator;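 active = thallium flux slope beyond 3 SD from same-plate DMSO control mean in most replicates, usually higher, sometimes lower; inconclusive = repeat tests gave conflicting results; inactive = no significant difference from controls in most replicates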;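 note: slope of initial-normalized fluorescence between seconds 10 and 20 after thallium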
HEK counter2: native HEK Tl+ uptake effects, second counter-screen – HEK cells, counterscreen 2, counter-screen for KCC2 modulator project, confirmation | shares compounds with Cl transport mod | AID 1718, 2009 | hit rate 33% among 3,700 | thallium flux slope at 10 µM | HEK293 parental, thallium flux FluoZin-2 fluorescence slope;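 active = thallium flux slope above the same plate's solvent-control mean plus 3 SD in both duplicate wells; inconclusive = duplicate wells that disagreed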;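 note: run without ouabain in cells lacking the KCC2 cotransporter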
Of the large screens only hits and unclear results are named; the others gave an inactive call (follow-up assays come after a bar, where shown). Shown are actives, neighbours in structure and some others; about 3.3% of the full set was active somewhere.

O=C(CSc1nnc(Cc2ccccc2)o1)c1ccc(F)cc1	Cl transport mod -4.3 (no result: ABCB1 block, ROMK primary, ABCG2 block, PMI act satM6P, PMI act) | KCC2 sec1 inactive | KCC2 bumet counter inconclusive | KCC2 sec2 0.022 | HEK293 Tl flux inactive | KCC2 retest ouab inconclusive | HEK counter2 inactive
O=[N+]([O-])c1ccc2c(c1)nc1n2CCCCC1	none
COc1ccc(OC)c(NC(=O)CN2C(=O)NC3(CCOc4ccccc43)C2=O)c1 (centres undefined)	none
Cc1ccc(C(=O)NC(=S)N2CCN(C(=O)OC(C)(C)C)CC2)cc1Br	Cl transport mod 19 (no result: ROMK primary) | KCC2 sec1 inconclusive | KCC2 bumet counter 0.088 | KCC2 sec2 0.074 | HEK293 Tl flux 0.062 | KCC2 retest ouab 0.087 | HEK counter2 0.057
Cc1ccccc1-c1ncc(CN2CCC(CO)(CCCc3ccccc3)CC2)cn1	none
CCN(CC)c1ccc(-c2n[nH]c(=S)n2-c2ccccc2)cc1	none
Brc1cccc(-c2nnc3n2CCCCC3)c1	none (no result: ROMK primary)
C/C(N)=C(/C#N)C(=O)CSc1nnc(SCc2ccc(Cl)cc2)s1	none (no result: Cl transport mod) | KCC2 sec1 inactive | KCC2 bumet counter inactive | KCC2 sec2 inactive | HEK293 Tl flux inactive | KCC2 retest ouab inconclusive | HEK counter2 inactive
CC(=O)Nc1nnc(-c2ccco2)o1	none
O=c1cc(/C=C/c2ccccc2)oc2ccccc12	none (no result: ROMK primary, Cl transport mod)
Cc1c(Cl)cccc1Nc1ccccc1C(=O)O	Cl transport mod 4.6 | KCC2 sec1 inconclusive | KCC2 bumet counter 0.024 | KCC2 sec2 inactive | HEK293 Tl flux 0.013 | KCC2 retest ouab inconclusive | HEK counter2 inactive
CCCOc1cccc(-c2cc(C(=O)NN)c3ccccc3n2)c1	Cl transport mod 22 | KCC2 sec1 inactive | KCC2 bumet counter inactive | KCC2 sec2 inactive | HEK293 Tl flux inactive | KCC2 retest ouab inactive | HEK counter2 inactive
O=C(Nc1ccccc1)c1cc2ccc3ccccc3c2s1	none (no result: ABCB1 block, ABCG2 block, PMI act satM6P, PMI act)
COc1cccc2c1OCC(CN1CCN(CCC(C)C)C(CCO)C1)=C2 (centres undefined)	none
O=S(=O)(c1ccccc1)N1CCn2c(nc3ccccc32)C1	none (no result: ROMK primary, Cl transport mod) | KCC2 sec1 inactive | KCC2 bumet counter inconclusive | KCC2 sec2 inactive | HEK293 Tl flux inactive | KCC2 retest ouab inactive | HEK counter2 inactive
COC(=O)c1sccc1NC(=O)CC1C(=O)NCCN1C(=O)c1ccc(C)c(C)c1 (centres undefined)	none (no result: ABCB1 block, ABCG2 block, PMI act satM6P, PMI act)
Cc1ccc(Cn2c(O)c(N=NC(=S)Nc3ccccc3F)c3cc(S(=O)(=O)N4CCOCC4)ccc32)cc1	none
Cc1ccc(SCC(=O)N2N=CCC2c2ccccc2)cc1 (centres undefined)	none
CCOC(=O)COc1ccc2c(C#N)c3ccccn3c2c1	none
O=C(NCC(c1cccs1)N1CCOCC1)c1ccccc1NS(=O)(=O)c1ccc(Cl)c([N+](=O)[O-])c1 (centres undefined)	Cl transport mod -3.6 (no result: ROMK primary) | KCC2 sec1 inactive | KCC2 bumet counter inactive | KCC2 sec2 0.0265 | HEK293 Tl flux 0.00608 | KCC2 retest ouab 0.0162 | HEK counter2 inconclusive
CC(C)CCn1c(=S)[nH]c2ncccc2c1=O	Cl transport mod 51 (no result: ROMK primary) | KCC2 sec1 0.012 | KCC2 bumet counter 0.08 | KCC2 sec2 0.075 | HEK293 Tl flux 0.067 | KCC2 retest ouab 0.073 | HEK counter2 0.059
O=C(NNC(=O)c1cccc2ccccc12)c1ccc(-c2ccccc2)cc1	none
O=C(N/N=C/c1ccccn1)c1cc(-c2ccc(Br)cc2)nc2ccccc12	Cl transport mod 9.4 (no result: ABCB1 block, ROMK primary, ABCG2 block, PMI act satM6P, PMI act) | KCC2 sec1 inactive | KCC2 bumet counter 0.025 | KCC2 sec2 inactive | HEK293 Tl flux inconclusive | KCC2 retest ouab inconclusive | HEK counter2 inconclusive
CCCn1c(=S)[nH]c2cc(OC)c(OC)cc2c1=O	Cl transport mod 10.5 | KCC2 sec1 0.0134 | KCC2 bumet counter 0.0215 | KCC2 sec2 inactive | HEK293 Tl flux inconclusive | KCC2 retest ouab inconclusive | HEK counter2 inconclusive
COc1cc(/C=N/NC(=O)CC#N)cc(Br)c1O	none
CCOC(=O)N1CCN(Cc2cn[nH]c2-c2cc3ccccc3o2)CC1	none
CCCCCN1C=CC=C/C1=C\C=C(C#N)C#N	none (no result: ABCB1 block, ROMK primary, ABCG2 block, PMI act satM6P, PMI act)
